Reference: ChEMBL document CHEMBL4689842, “EUbOPEN Chemogenomics Library wave 1” (2021)

Test system: HEK-293T
Experiment: Multiplex assay against HEK293T;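 as to Population Tubulin-Different-Phenotype (%): share of the cells with healthy nuclei that show this phenotype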
Type: toxicity, cell-based
Details: human
In short: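 Phenotypes for tubulin, mitochondrial mass and membrane permeability are expressed as per cents of healthy-nucleus cells. Cells were stained live at seeding with Hoechst33342, BioTracker Green Microtubule Cytoskeleton Dye, MitoTracker Red and Annexin V Alexa Fluor 680, then imaged after compound addition on a CQ1 microscope at 37°C and 5% CO2. Machine-learning gating in CellPathfinder separated Hoechst high-intensity objects from normal cells, divided normal cells by nuclear state (healthy, pyknosed, fragmented) and divided pyknosed cells into mitotic or apoptotic.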

[1] = 12 h, 1 µM, compound concentration 1 uM, replicate 1
[2] = 12 h, 1 µM, compound concentration 1 uM, replicate 2
[3] = 12 h, 10 µM, compound concentration 10 uM, replicate 1
[4] = 12 h, 10 µM, compound concentration 10 uM, replicate 2
[5] = 24 h, 1 µM, compound concentration 1 uM, replicate 1
[6] = 24 h, 1 µM, compound concentration 1 uM, replicate 2
[7] = 24 h, 10 µM, compound concentration 10 uM, replicate 1
[8] = 24 h, 10 µM, compound concentration 10 uM, replicate 2
[9] = 48 h, 1 µM, compound concentration 1 uM, replicate 1
[10] = 48 h, 1 µM, compound concentration 1 uM, replicate 2
[11] = 48 h, 10 µM, compound concentration 10 uM, replicate 1
[12] = 48 h, 10 µM, compound concentration 10 uM, replicate 2

## Cc1c[nH]c2nccc(Oc3c(F)cc(Nc4cc(Cl)nc(N)n4)cc3F)c12 [BAY-549]
[1]
  Population Apoptotic (%): 37%
  Population Fragmented Nuclei (%): 15%
  Population Healthy Nuclei (%): 32%
  Population Hoechst High Intensity Objects (%): 12%
  Population Membrane Permeable-Phenotype (%): 0%
  Population Mitochondria Different-Phenotype (%): 71%
  Population Mitotic Cells (%): 62%
  Population Normal (%): 87%
  Population Pyknosed Nuclei (%): 52%
  Population Tubulin-Different-Phenotype (%): 31%
  Total Cell Count: 310
[2]
  Population Apoptotic (%): 13%
  Population Fragmented Nuclei (%): 7%
  Population Healthy Nuclei (%): 54%
  Population Hoechst High Intensity Objects (%): 4%
  Population Membrane Permeable-Phenotype (%): 8%
  Population Mitochondria Different-Phenotype (%): 8%
  Population Mitotic Cells (%): 86%
  Population Normal (%): 95%
  Population Pyknosed Nuclei (%): 37%
  Population Tubulin-Different-Phenotype (%): 14%
  Total Cell Count: 236
[3]
  Population Apoptotic (%): 45%
  Population Fragmented Nuclei (%): 9%
  Population Healthy Nuclei (%): 45%
  Population Hoechst High Intensity Objects (%): 8%
  Population Mitochondria Different-Phenotype (%): 65%
  Population Mitotic Cells (%): 54%
  Population Normal (%): 91%
  Population Pyknosed Nuclei (%): 44%
  Population Tubulin-Different-Phenotype (%): 5%
  Total Cell Count: 370
[4]
  Population Apoptotic (%): 16%
  Population Fragmented Nuclei (%): 5%
  Population Healthy Nuclei (%): 42%
  Population Hoechst High Intensity Objects (%): 3%
  Population Membrane Permeable-Phenotype (%): 0%
  Population Mitochondria Different-Phenotype (%): 11%
  Population Mitotic Cells (%): 83%
  Population Normal (%): 96%
  Population Pyknosed Nuclei (%): 52%
  Population Tubulin-Different-Phenotype (%): 1%
  Total Cell Count: 247
[5]
  Population Apoptotic (%): 45%
  Population Fragmented Nuclei (%): 14%
  Population Healthy Nuclei (%): 32%
  Population Hoechst High Intensity Objects (%): 10%
  Population Membrane Permeable-Phenotype (%): 2%
  Population Mitochondria Different-Phenotype (%): 47%
  Population Mitotic Cells (%): 54%
  Population Normal (%): 89%
  Population Pyknosed Nuclei (%): 52%
  Population Tubulin-Different-Phenotype (%): 25%
  Total Cell Count: 284
[6]
  Population Apoptotic (%): 18%
  Population Fragmented Nuclei (%): 13%
  Population Healthy Nuclei (%): 66%
  Population Hoechst High Intensity Objects (%): 3%
  Population Membrane Permeable-Phenotype (%): 8%
  Population Mitochondria Different-Phenotype (%): 10%
  Population Mitotic Cells (%): 81%
  Population Normal (%): 96%
  Population Pyknosed Nuclei (%): 19%
  Population Tubulin-Different-Phenotype (%): 7%
  Total Cell Count: 255
[7]
  Population Apoptotic (%): 48%
  Population Fragmented Nuclei (%): 11%
  Population Healthy Nuclei (%): 41%
  Population Hoechst High Intensity Objects (%): 9%
  Population Mitochondria Different-Phenotype (%): 51%
  Population Mitotic Cells (%): 51%
  Population Normal (%): 90%
  Population Pyknosed Nuclei (%): 46%
  Population Tubulin-Different-Phenotype (%): 4%
  Total Cell Count: 375
[8]
  Population Apoptotic (%): 31%
  Population Fragmented Nuclei (%): 6%
  Population Healthy Nuclei (%): 49%
  Population Hoechst High Intensity Objects (%): 2%
  Population Membrane Permeable-Phenotype (%): 0%
  Population Mitochondria Different-Phenotype (%): 21%
  Population Mitotic Cells (%): 68%
  Population Normal (%): 97%
  Population Pyknosed Nuclei (%): 44%
  Population Tubulin-Different-Phenotype (%): 5%
  Total Cell Count: 233
[9]
  Population Apoptotic (%): 48%
  Population Fragmented Nuclei (%): 29%
  Population Healthy Nuclei (%): 34%
  Population Hoechst High Intensity Objects (%): 9%
  Population Membrane Permeable-Phenotype (%): 1%
  Population Mitochondria Different-Phenotype (%): 24%
  Population Mitotic Cells (%): 51%
  Population Normal (%): 90%
  Population Pyknosed Nuclei (%): 36%
  Population Tubulin-Different-Phenotype (%): 24%
  Total Cell Count: 307
[10]
  Population Apoptotic (%): 28%
  Population Fragmented Nuclei (%): 25%
  Population Healthy Nuclei (%): 64%
  Population Hoechst High Intensity Objects (%): 2%
  Population Membrane Permeable-Phenotype (%): 8%
  Population Mitochondria Different-Phenotype (%): 4%
  Population Mitotic Cells (%): 71%
  Population Normal (%): 97%
  Population Pyknosed Nuclei (%): 10%
  Population Tubulin-Different-Phenotype (%): 10%
  Total Cell Count: 336
[11]
  Population Apoptotic (%): 60%
  Population Fragmented Nuclei (%): 16%
  Population Healthy Nuclei (%): 34%
  Population Hoechst High Intensity Objects (%): 9%
  Population Mitochondria Different-Phenotype (%): 45%
  Population Mitotic Cells (%): 39%
  Population Normal (%): 90%
  Population Pyknosed Nuclei (%): 48%
  Population Tubulin-Different-Phenotype (%): 6%
  Total Cell Count: 330
[12]
  Population Apoptotic (%): 56%
  Population Fragmented Nuclei (%): 4%
  Population Healthy Nuclei (%): 47%
  Population Hoechst High Intensity Objects (%): 3%
  Population Membrane Permeable-Phenotype (%): 1%
  Population Mitochondria Different-Phenotype (%): 10%
  Population Mitotic Cells (%): 43%
  Population Normal (%): 96%
  Population Pyknosed Nuclei (%): 47%
  Population Tubulin-Different-Phenotype (%): 8%
  Total Cell Count: 219
